Source: ChEMBL document CHEMBL2046311, “Design, synthesis, and molecular hybrids of caudatin and cinnamic acids as novel anti-hepatitis B virus agents” (Eur J Med Chem, 2012)

What was measured:
Hepatitis B virus [1] = assay: Antiviral activity against Hepatitis B virus infected in human HepG2(2.2.15) cells assessed as inhibition of viral e antigen secretion by ELISA; type: functional, organism-based
Procedure, shortened: (§1)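 HepG 2.2.15 cells in RPMI-1640 with 10% fetal calf serum at 37 °C, 5% CO2. Compounds dissolved in DMSO, culture DMSO below 2.5 μL/mL. Secreted HBeAg and HBsAg measured by ELISA. IC50 values are means of at least two experiments.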

[2] = Selectivity index, ratio of CC50 for human HepG2(2.2.15) cells to IC50 for Hepatitis B virus infected in human HepG2(2.2.15) cells assessed as inhibition of viral DNA replication; type: functional
Procedure, shortened: (§2)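 SI calculated as CC50 (MTT, HepG 2.2.15) divided by IC50 for the named read-out (HBV DNA by real-time PCR, or HBeAg or HBsAg secretion by ELISA), in the same cell line.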

Hepatitis B virus [3] = assay: Antiviral activity against Hepatitis B virus infected in human HepG2(2.2.15) cells assessed as inhibition of viral DNA replication by PCR analysis; type: functional, organism-based
Procedure, shortened: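 HepG 2.2.15 cells grown in RPMI-1640 with 10% fetal calf serum, […] and penicillin/streptomycin at 37 °C, 5% CO2. Compounds added in DMSO, kept below 2.5 μL/mL. HBV DNA quantified by SYBR Green real-time PCR with HBV-specific primers spanning 541–591 bp. IC50 values are means of at least two experiments.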

[4] = Selectivity index, ratio of CC50 for human HepG2(2.2.15) cells to IC50 for Hepatitis B virus infected in human HepG2(2.2.15) cells assessed as inhibition of viral surface antigen secretion; type: functional; procedure, shortened: as §2
[5] = Selectivity index, ratio of CC50 for human HepG2(2.2.15) cells to IC50 for Hepatitis B virus infected in human HepG2(2.2.15) cells assessed as inhibition of viral e antigen secretion; type: functional; procedure, shortened: as §2
Hepatitis B virus [6] = assay: Antiviral activity against Hepatitis B virus infected in human HepG2(2.2.15) cells assessed as inhibition of viral surface antigen secretion by ELISA; type: functional, organism-based; procedure, shortened: as §1
[7] = Cytotoxicity against human HepG2(2.2.15) cells by modified-MTT assay; type: cell-based
Procedure, shortened: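 HepG 2.2.15 cells in RPMI-1640 with 10% fetal calf serum at 37 °C, 5% CO2. Compounds in DMSO, final DMSO below 2.5 μL/mL. Viability read by modified MTT method. CC50 is the mean of at least two experiments.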

SMILES | IC50 (Hepatitis B virus [1]) [µM] | Ratio CC50/IC50 [2] | IC50 (Hepatitis B virus [3]) [µM] | Ratio CC50/IC50 [4] | Ratio CC50/IC50 [5] | IC50 (Hepatitis B virus [6]) [µM] | CC50 [7] [mM]
CC(=O)[C@]1(O)CC[C@@]2(O)[C@]1(C)[C@H](OC(=O)/C=C(\C)C(C)C)C[C@@H]1[C@@]3(C)CC[C@H](OC(=O)/C=C/c4ccc(F)cc4)CC3=CC[C@]12O | 39.5 | >123.9 | 10.4 | >28.3 | >32.6 | 45.6 | > 1.29
CC(=O)[C@]1(O)CC[C@@]2(O)[C@]1(C)[C@H](OC(=O)/C=C(\C)C(C)C)C[C@@H]1[C@@]3(C)CC[C@H](OC(=O)/C=C/c4ccccc4C(F)(F)F)CC3=CC[C@]12O | > 1280 | 352.9 | 5 | 37.6 | <1.4 | 46.9 | 1.76
CC(=O)[C@]1(O)CC[C@@]2(O)[C@]1(C)[C@H](OC(=O)/C=C(\C)C(C)C)C[C@@H]1[C@@]3(C)CC[C@H](OC(=O)/C=C/c4cccc(Cl)c4)CC3=CC[C@]12O | 359 | >103.6 | 12.7 | >70.1 | >3.7 | 18.8 | > 1.32
CC(=O)[C@]1(O)CC[C@@]2(O)[C@]1(C)[C@H](OC(=O)/C=C(\C)C(C)C)C[C@@H]1[C@@]3(C)CC[C@H](OC(=O)/C=C/c4ccccc4Cl)CC3=CC[C@]12O | 550 | >50.1 | 22.9 | >40.4 | >2.1 | 28.4 | > 1.15
CC(=O)[C@]1(O)CC[C@@]2(O)[C@]1(C)[C@H](OC(=O)/C=C(\C)C(C)C)C[C@@H]1[C@@]3(C)CC[C@H](OC(=O)/C=C/c4ccc(F)c(F)c4)CC3=CC[C@]12O | 69.2 | >277 | 4.66 | >82.7 | >18.7 | 15.6 | > 1.29
CC(=O)[C@]1(O)CC[C@@]2(O)[C@]1(C)[C@H](OC(=O)/C=C(\C)C(C)C)C[C@@H]1[C@@]3(C)CC[C@H](OC(=O)/C=C/c4ccccc4)CC3=CC[C@]12O | 94.2 | >239.9 | 5.91 | >29.3 | >15 | 48.3 | > 1.42
CC(=O)[C@]1(O)CC[C@@]2(O)[C@]1(C)[C@H](OC(=O)/C=C(\C)C(C)C)C[C@@H]1[C@@]3(C)CC[C@H](OC(=O)/C=C/c4ccc(Cl)cc4Cl)CC3=CC[C@]12O | 1180 | >130.3 | 14.5 | >8.8 | >1.6 | 216 | > 1.89
CCOc1cccc(/C=C/C(=O)O[C@H]2CC[C@@]3(C)C(=CC[C@]4(O)[C@@H]3C[C@@H](OC(=O)/C=C(\C)C(C)C)[C@@]3(C)[C@]4(O)CC[C@@]3(O)C(C)=O)C2)c1 | 141 | >230.1 | 9.3 | >85.9 | >15.2 | 24.9 | > 2.14
CC(=O)[C@]1(O)CC[C@@]2(O)[C@]1(C)[C@H](OC(=O)/C=C(\C)C(C)C)C[C@@H]1[C@@]3(C)CC[C@H](OC(=O)/C=C/c4cccc(C)c4)CC3=CC[C@]12O | 132 | >192.6 | 7.22 | >54.7 | >10.5 | 25.4 | > 1.39
CC(=O)[C@]1(O)CC[C@@]2(O)[C@]1(C)[C@H](OC(=O)/C=C(\C)C(C)C)C[C@@H]1[C@@]3(C)CC[C@H](OC(=O)/C=C/c4ccc5c(c4)OCO5)CC3=CC[C@]12O | 43.7 | >256.7 | 6.45 | >176.7 | >37.9 | 9.37 | > 1.66
CC(=O)[C@]1(O)CC[C@@]2(O)[C@]1(C)[C@H](OC(=O)/C=C(\C)C(C)C)C[C@@H]1[C@@]3(C)CC[C@H](OC(=O)/C=C/c4ccccc4[N+](=O)[O-])CC3=CC[C@]12O | 52.7 | >71.4 | 21.7 | >41.9 | >29.4 | 37 | > 1.55
CCOc1ccccc1/C=C/C(=O)O[C@H]1CC[C@@]2(C)C(=CC[C@]3(O)[C@@H]2C[C@@H](OC(=O)/C=C(\C)C(C)C)[C@@]2(C)[C@]3(O)CC[C@@]2(O)C(C)=O)C1 | 404 | >143.8 | 12 | >42.6 | >4.3 | 40.6 | > 1.73
CC(=O)[C@]1(O)CC[C@@]2(O)[C@]1(C)[C@H](OC(=O)/C=C(\C)C(C)C)C[C@@H]1[C@@]3(C)CC[C@H](OC(=O)/C=C/c4ccc(C=O)cc4)CC3=CC[C@]12O | 19.2 | 6.3 | 6.34 | 1.7 | 2.1 | 23.5 | 0.0402
CC(=O)[C@]1(O)CC[C@@]2(O)[C@]1(C)[C@H](OC(=O)/C=C(\C)C(C)C)C[C@@H]1[C@@]3(C)CC[C@H](OC(=O)/C=C/c4ccc(F)c(C(F)(F)F)c4)CC3=CC[C@]12O | 798 | >149.2 | 8.93 | >18.6 | >1.7 | 71.6 | > 1.33
CC(=O)[C@]1(O)CC[C@@]2(O)[C@]1(C)[C@H](OC(=O)/C=C(\C)C(C)C)C[C@@H]1[C@@]3(C)CC[C@H](OC(=O)/C=C/c4ccc(F)c(F)c4F)CC3=CC[C@]12O | 14 | 140.2 | 2.83 | >71.1 | 28.3 | < 5.58 | 0.397
CC(=O)[C@]1(O)CC[C@@]2(O)[C@]1(C)[C@H](OC(=O)/C=C(\C)C(C)C)C[C@@H]1[C@@]3(C)CC[C@H](OC(=O)/C=C/c4ccccc4F)CC3=CC[C@]12O | 21.6 | 68.1 | 7.68 | 7.3 | 24.2 | 72 | 0.523
COc1ccc(/C=C/C(=O)O[C@H]2CC[C@@]3(C)C(=CC[C@]4(O)[C@@H]3C[C@@H](OC(=O)/C=C(\C)C(C)C)[C@@]3(C)[C@]4(O)CC[C@@]3(O)C(C)=O)C2)cc1OC | 85.2 | >135.6 | 11.8 | >72.7 | >18.8 | 22.1 | > 1.6
CC(=O)[C@]1(O)CC[C@@]2(O)[C@]1(C)[C@H](OC(=O)/C=C(\C)C(C)C)C[C@@H]1[C@@]3(C)CC[C@H](OC(=O)/C=C/c4cc(F)cc(F)c4)CC3=CC[C@]12O | 90.7 | >72 | 18.6 | >66 | >14.8 | 20.3 | > 1.34
CC(=O)[C@]1(O)CC[C@@]2(O)[C@]1(C)[C@H](OC(=O)/C=C(\C)C(C)C)C[C@@H]1[C@@]3(C)CC[C@H](OC(=O)/C=C/c4ccc(Cl)c([N+](=O)[O-])c4)CC3=CC[C@]12O | 79.5 | 71.3 | 6.31 | 47.3 | 5.7 | 9.52 | 0.45
COc1ccccc1/C=C/C(=O)O[C@H]1CC[C@@]2(C)C(=CC[C@]3(O)[C@@H]2C[C@@H](OC(=O)/C=C(\C)C(C)C)[C@@]2(C)[C@]3(O)CC[C@@]2(O)C(C)=O)C1 | 753 | >324.1 | 7.3 | >36.9 | >3.1 | 64 | > 2.37
CC(=O)[C@]1(O)CC[C@@]2(O)[C@]1(C)[C@H](OC(=O)/C=C(\C)C(C)C)C[C@@H]1[C@@]3(C)CC[C@H](OC(=O)/C=C/c4ccc(Cl)c(Cl)c4)CC3=CC[C@]12O | 949 | >101.2 | 14.1 | >12.7 | >1.5 | 112 | > 1.42
CC(=O)[C@]1(O)CC[C@@]2(O)[C@]1(C)[C@H](OC(=O)/C=C(\C)C(C)C)C[C@@H]1[C@@]3(C)CC[C@H](OC(=O)/C=C/c4cccc(F)c4)CC3=CC[C@]12O | 12.6 | >224 | 4.75 | >126.7 | >84.7 | 8.4 | > 1.06
